Data on 27 molecules can be found in ChEMBL document CHEMBL3808388 (J Med Chem, 2016).

Test [1] addresses T1, Rho-associated protein kinase 1 (Homo sapiens, UniProt Q13464). The experiment in a line: Inhibition of ROCK1 (unknown origin) at 10 uM by ADP-Glo kinase assay. In outline:
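ADP-Glo luminescence assay following the manufacturer's protocol. Percent inhibition was read at a single 10 μM inhibitor concentration.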
Target sequence in this assay (Q13464 2-1354 limits assumed): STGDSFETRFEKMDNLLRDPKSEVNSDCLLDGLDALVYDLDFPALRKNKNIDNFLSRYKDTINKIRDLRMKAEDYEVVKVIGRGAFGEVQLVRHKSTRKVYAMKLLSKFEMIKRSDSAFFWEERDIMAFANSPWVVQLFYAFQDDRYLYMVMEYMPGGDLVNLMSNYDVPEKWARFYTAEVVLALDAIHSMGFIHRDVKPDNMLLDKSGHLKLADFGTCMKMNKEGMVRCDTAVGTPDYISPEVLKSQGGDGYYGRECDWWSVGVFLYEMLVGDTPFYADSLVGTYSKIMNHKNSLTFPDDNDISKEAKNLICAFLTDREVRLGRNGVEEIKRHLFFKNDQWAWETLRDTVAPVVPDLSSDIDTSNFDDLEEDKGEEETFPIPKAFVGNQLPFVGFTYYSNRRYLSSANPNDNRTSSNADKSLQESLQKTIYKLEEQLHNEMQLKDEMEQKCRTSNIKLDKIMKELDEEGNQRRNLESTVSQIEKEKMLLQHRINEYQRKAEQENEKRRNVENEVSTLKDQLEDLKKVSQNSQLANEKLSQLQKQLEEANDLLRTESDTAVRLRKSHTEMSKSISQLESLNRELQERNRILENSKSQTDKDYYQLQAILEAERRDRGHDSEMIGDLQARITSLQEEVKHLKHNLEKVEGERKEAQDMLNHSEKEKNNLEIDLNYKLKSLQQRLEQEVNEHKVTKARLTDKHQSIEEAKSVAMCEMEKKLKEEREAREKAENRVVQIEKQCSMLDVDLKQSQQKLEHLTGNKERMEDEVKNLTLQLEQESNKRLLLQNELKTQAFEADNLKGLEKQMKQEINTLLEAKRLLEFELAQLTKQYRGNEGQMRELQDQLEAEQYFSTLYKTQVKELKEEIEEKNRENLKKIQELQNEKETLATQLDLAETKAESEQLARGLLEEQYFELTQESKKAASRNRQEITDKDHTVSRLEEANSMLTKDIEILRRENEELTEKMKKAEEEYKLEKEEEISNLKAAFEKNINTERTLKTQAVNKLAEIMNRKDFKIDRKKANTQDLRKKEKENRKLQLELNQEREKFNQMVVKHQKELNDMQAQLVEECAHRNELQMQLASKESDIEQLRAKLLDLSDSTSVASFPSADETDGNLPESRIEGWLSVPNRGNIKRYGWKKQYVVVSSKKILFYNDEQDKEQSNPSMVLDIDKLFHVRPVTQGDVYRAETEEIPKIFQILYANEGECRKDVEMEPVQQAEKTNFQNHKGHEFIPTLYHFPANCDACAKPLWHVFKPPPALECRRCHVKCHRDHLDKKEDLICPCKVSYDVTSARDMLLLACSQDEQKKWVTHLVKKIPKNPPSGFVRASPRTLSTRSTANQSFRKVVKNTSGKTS
Background: In ADP-Glo the light output rises with the ADP produced.

The target of a further test is T2, Rhodopsin kinase GRK1 (Homo sapiens, UniProt Q15835).
T2 sequence (Q15835 whole entry): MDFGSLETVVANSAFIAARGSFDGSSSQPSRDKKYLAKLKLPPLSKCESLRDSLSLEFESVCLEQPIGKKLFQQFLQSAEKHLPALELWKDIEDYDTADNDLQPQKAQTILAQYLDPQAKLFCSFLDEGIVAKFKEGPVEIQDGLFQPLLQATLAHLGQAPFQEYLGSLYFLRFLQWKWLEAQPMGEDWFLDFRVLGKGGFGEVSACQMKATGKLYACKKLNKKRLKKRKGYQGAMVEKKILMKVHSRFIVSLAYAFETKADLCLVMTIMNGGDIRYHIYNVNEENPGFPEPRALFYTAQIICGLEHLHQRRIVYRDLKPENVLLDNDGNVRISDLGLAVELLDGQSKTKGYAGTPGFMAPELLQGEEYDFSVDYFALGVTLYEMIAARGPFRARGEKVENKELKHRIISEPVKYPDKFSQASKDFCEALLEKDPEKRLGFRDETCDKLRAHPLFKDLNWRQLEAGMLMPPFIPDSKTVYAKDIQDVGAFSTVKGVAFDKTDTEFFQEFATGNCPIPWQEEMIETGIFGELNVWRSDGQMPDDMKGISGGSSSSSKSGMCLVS
The experiment in a line: Inhibition of GRK1 (unknown origin) using tubulin as substrate by SDS-PAGE method.

Test [2] addresses G protein-coupled receptor kinase 5 (Homo sapiens, UniProt P34947). The experiment in a line: Inhibition of GRK5 (unknown origin) using tubulin as substrate by SDS-PAGE method.
Test [3] is described as follows: Inhibition of PKA (unknown origin) using CREBtide as substrate by ADP-Glo kinase assay. The arrangement: species or system Homo sapiens. In outline: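 ADP-Glo luminescence assay following the manufacturer's protocol. Inhibition curves were fitted from luminescence. IC50s are averages of three separate experiments, each run in duplicate.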
Test [4] deals with T1, Rho-associated protein kinase 1. The experiment in a line: Inhibition of ROCK1 (unknown origin) by ADP-Glo kinase assay.
Target sequence in this assay (Q13464 whole entry): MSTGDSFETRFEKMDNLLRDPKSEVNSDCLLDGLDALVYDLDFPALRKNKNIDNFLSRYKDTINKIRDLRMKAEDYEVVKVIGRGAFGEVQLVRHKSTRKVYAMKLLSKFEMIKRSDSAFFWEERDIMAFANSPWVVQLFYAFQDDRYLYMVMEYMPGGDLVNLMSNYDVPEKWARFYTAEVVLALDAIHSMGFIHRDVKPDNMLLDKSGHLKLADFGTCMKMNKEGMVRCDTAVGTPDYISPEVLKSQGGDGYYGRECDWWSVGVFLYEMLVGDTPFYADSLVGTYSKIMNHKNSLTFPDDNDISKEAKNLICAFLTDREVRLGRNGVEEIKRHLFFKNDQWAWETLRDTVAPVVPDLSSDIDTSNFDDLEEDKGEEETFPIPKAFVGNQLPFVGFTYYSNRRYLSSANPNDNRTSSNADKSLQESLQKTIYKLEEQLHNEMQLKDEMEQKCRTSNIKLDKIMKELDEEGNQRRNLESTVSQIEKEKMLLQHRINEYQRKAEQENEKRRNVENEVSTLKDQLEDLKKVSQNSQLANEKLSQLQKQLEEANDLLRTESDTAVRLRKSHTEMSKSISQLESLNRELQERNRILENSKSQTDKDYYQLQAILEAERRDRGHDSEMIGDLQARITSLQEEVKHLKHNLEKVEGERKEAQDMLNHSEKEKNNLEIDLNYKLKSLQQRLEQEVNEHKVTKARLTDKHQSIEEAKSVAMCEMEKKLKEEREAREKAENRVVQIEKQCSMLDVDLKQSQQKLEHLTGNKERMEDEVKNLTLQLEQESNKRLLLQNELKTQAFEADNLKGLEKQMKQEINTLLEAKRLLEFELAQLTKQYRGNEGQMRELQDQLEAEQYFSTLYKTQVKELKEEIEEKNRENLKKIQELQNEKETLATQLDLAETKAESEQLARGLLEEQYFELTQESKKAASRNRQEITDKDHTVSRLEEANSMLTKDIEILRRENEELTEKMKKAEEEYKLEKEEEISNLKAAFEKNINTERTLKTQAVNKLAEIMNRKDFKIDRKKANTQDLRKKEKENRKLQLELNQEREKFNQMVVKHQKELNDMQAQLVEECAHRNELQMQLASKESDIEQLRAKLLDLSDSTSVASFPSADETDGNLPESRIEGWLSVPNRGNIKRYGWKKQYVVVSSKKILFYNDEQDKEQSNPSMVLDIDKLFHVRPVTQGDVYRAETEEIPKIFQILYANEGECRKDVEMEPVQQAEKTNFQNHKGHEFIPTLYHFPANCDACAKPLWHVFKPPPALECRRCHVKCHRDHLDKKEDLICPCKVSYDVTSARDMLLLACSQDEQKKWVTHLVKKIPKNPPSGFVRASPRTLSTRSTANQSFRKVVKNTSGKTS
For test [5], the target named is T3, Beta-adrenergic receptor kinase 1 (Mus musculus) (UniProt Q99MK8).
T3 sequence (whole entry): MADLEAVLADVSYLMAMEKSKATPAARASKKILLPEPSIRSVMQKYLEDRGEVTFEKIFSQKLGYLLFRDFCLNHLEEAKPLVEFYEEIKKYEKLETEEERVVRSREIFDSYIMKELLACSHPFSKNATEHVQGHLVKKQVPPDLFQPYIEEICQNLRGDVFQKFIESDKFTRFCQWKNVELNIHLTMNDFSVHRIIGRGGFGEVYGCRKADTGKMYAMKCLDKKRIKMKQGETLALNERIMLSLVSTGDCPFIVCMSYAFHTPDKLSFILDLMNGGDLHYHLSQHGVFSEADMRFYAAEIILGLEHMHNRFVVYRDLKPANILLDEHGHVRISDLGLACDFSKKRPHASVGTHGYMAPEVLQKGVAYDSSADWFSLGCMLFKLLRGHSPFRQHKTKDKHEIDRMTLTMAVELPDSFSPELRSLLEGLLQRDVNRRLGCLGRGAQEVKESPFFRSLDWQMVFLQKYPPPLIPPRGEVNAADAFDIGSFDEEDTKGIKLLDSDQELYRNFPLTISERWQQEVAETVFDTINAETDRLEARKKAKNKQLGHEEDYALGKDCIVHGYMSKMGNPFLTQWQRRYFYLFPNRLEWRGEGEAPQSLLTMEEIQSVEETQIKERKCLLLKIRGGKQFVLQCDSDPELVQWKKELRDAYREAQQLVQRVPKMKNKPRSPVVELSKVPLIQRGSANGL
The experiment in a line: Inhibition of GRK2 in C57BL/6 mouse cardiomyocytes assessed as increase in contractility at 0.5 uM preincubated for 10 mins followed by beta adrenergic receptor agonist isoproterenol addition for 2 mins. Format: cell-based.

Test [6] deals with T3, Beta-adrenergic receptor kinase 1 (Mus musculus). The experiment in a line: Inhibition of GRK2 in C57BL/6 mouse cardiomyocytes assessed as increase in contractility at 1 uM preincubated for 10 mins followed by beta adrenergic receptor agonist isoproterenol addition for 2 mins. Type of test: cell-based.

The source made the active and inactive calls. No cut-off for these calls is given here.

Sequence of G protein-coupled receptor kinase 5 (P34947 whole entry): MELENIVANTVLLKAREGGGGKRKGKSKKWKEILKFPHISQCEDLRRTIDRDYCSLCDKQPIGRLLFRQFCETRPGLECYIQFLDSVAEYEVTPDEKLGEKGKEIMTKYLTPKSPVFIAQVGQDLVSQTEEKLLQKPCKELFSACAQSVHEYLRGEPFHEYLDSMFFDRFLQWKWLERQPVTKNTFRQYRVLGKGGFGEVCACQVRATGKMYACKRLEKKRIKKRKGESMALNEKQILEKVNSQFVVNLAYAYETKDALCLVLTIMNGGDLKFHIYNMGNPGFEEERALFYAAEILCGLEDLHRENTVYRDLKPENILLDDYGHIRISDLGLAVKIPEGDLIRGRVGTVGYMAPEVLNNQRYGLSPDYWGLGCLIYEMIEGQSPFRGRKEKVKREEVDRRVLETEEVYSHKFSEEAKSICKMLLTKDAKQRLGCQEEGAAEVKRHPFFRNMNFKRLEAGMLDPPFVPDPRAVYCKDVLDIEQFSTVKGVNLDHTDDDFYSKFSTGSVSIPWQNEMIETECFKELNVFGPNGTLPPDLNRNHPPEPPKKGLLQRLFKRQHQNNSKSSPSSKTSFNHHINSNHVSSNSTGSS

In the case of `CCCn1c(CNc2cccc(C(=O)NCc3c(F)cccc3F)c2)nnc1-c1ccncn1`, the inhibition in test [1] was found to be 10%. Also, the IC50 on Rhodopsin kinase GRK1 amounted to 9 µM; in test [2], 2.2 µM.
`Fc1ccc([C@@H]2CCNC[C@H]2COc2ccc3c(c2)OCO3)cc1` [PAROXETINE]: the inhibition in test [1] came out at 10%. In test [3], this molecule gave a half-maximal inhibitory concentration (IC50) of more than 100 µM.
`CC1=C(C(=O)Nc2ccc3[nH]ncc3c2)C(c2ccc(F)c(C(=O)NCc3c(F)cccc3F)c2)NC(=O)N1` (stereo unspecified): the IC50 in test [4] was 0.11 µM; against Rhodopsin kinase GRK1, more than 100 µM; in test [2], 5 µM; in test [3], more than 100 µM. Moreover, in test [5], the result was Active.
`CC1=C(C(=O)N(C)c2ccc3[nH]ncc3c2)C(c2ccc(F)c(C(=O)NCc3c(C)cccc3C)c2)NC(=O)N1` (stereo unspecified): the half-maximal inhibitory concentration (IC50) is 2.1 µM in test [4], more than 100 µM on Rhodopsin kinase GRK1 and more than 100 µM in test [3].
On to `CNC(=O)c1cc(C2NC(=O)NC(C)=C2C(=O)Nc2ccc3[nH]ncc3c2)ccc1F` (stereo unspecified), for which the half-inhibitory concentration (IC50) in test [4] was 0.56 µM; against Rhodopsin kinase GRK1, more than 100 µM; in test [2], more than 100 µM; in test [3], more than 100 µM.
Take `COc1cccc(OC)c1CNC(=O)Cc1cc(C2NC(=O)NC(C)=C2C(=O)Nc2ccc3[nH]ncc3c2)ccc1F` (stereo unspecified): the IC50 (against Rhodopsin kinase GRK1; in test [2]; in test [3]) was more than 100 µM each time.
On to `CC1=C(C(=O)Nc2ccc3[nH]ncc3c2)C(c2ccc(F)c(C(=O)NCc3cc(C(F)(F)F)cc(C(F)(F)F)c3)c2)NC(=O)N1` (stereo unspecified), for which the IC50 (on Rhodopsin kinase GRK1; in test [2]; in test [3]) was more than 100 µM throughout.
In the case of `COc1cccc(CNC(=O)c2cc(C3NC(=O)NC(C)=C3C(=O)Nc3ccc4[nH]ncc4c3)ccc2F)c1` (stereo unspecified), the IC50 on Rhodopsin kinase GRK1 is more than 100 µM; in test [2], 3.8 µM; in test [3] it was more than 100 µM.
Take `CC1=C(C(=O)Nc2ccc3[nH]ncc3c2)C(c2ccc(F)c(C(=O)NCc3c(C(F)(F)F)cccc3C(F)(F)F)c2)NC(=O)N1` (stereo unspecified): the inhibition in test [1] is 22%. Besides, the half-maximal inhibitory concentration (IC50) (at Rhodopsin kinase GRK1; in test [2]; in test [3]) was more than 100 µM in each case.
Take `CC1=C(C(=O)Nc2ccc3[nH]ncc3c2)C(c2ccc(F)cc2)NC(=O)N1` (stereo unspecified) [GSK-180736A]: the IC50 is 0.1 µM in test [4] and more than 100 µM on Rhodopsin kinase GRK1. For the same molecule, the result in test [6] was Active.
On to `COc1ccc(CNC(=O)c2cc(C3NC(=O)NC(C)=C3C(=O)Nc3ccc4[nH]ncc4c3)ccc2F)cc1` (stereo unspecified), for which the IC50 at Rhodopsin kinase GRK1 is more than 100 µM; in test [2], 8.1 µM; in test [3], more than 100 µM.
Turning to `CC1=C(C(=O)Nc2ccc3[nH]ncc3c2)C(c2ccc(F)c(C(=O)NCc3ccccn3)c2)NC(=O)N1` (stereo unspecified), the half-inhibitory concentration (IC50) is 3.9 µM on Rhodopsin kinase GRK1 and more than 100 µM in test [3]. In test [5], the outcome was Active.
On to `CC1=C(C(=O)Nc2ccc3[nH]ncc3c2)C(c2ccc(F)c(C(=O)O)c2)NC(=O)N1` (stereo unspecified), for which the 50% inhibitory concentration (IC50) is 0.19 µM in test [4], more than 100 µM against Rhodopsin kinase GRK1 and 78.1 µM in test [3].
Regarding `CC1=C(C(=O)Nc2ccc3[nH]ncc3c2)C(c2ccc(F)c(C(=O)NCc3cccc(F)c3)c2)NC(=O)N1` (stereo unspecified), the IC50 against Rhodopsin kinase GRK1 is 11.9 µM; in test [3], more than 100 µM.
The molecule `COc1cccc(OC)c1CNC(=O)c1cc(C2NC(=O)NC(C)=C2C(=O)Nc2ccc3[nH]ncc3c2)ccc1F` (stereo unspecified) gave an inhibition in test [1] of 0%. Moreover, the half-maximal inhibitory concentration (IC50) (on Rhodopsin kinase GRK1; in test [2]; in test [3]) was more than 100 µM each time. The outcome in test [5] was Active.
Take `CC1=C(C(=O)Nc2ccc3[nH]ncc3c2)C(c2ccc(F)c(C(=O)NCc3c(C)cccc3C)c2)NC(=O)N1` (stereo unspecified): the IC50 (against Rhodopsin kinase GRK1; in test [3]) was more than 100 µM throughout. Also, the outcome in test [6] was Active.
Consider `CC1=C(C(=O)Nc2ccc3[nH]ncc3c2)C(c2ccc(F)c(C(=O)NCCc3c(C)cccc3C)c2)NC(=O)N1` (stereo unspecified), for which the half-inhibitory concentration (IC50) (at Rhodopsin kinase GRK1; in test [3]) was more than 100 µM in each case.
In the case of `COc1ccccc1CNC(=O)c1cc(C2NC(=O)NC(C)=C2C(=O)Nc2ccc3[nH]ncc3c2)ccc1F` (stereo unspecified), the 50% inhibitory concentration (IC50) is 16 µM at Rhodopsin kinase GRK1, 2.3 µM in test [2] and more than 100 µM in test [3].
Taken in the same sequence, the figures for `CC1=C(C(=O)Nc2ccc3[nH]ncc3c2)C(c2ccc(F)c(CC(=O)NCc3c(C(F)(F)F)cccc3C(F)(F)F)c2)NC(=O)N1` (stereo unspecified) were more than 100 µM, more than 100 µM and more than 100 µM.
On to `CC1=C(C(=O)Nc2ccc3[nH]ncc3c2)C(c2ccc(F)c(C(=O)NCc3nccc4ccccc34)c2)NC(=O)N1` (stereo unspecified), for which the results for the half-inhibitory concentration (IC50) in test [4] and in test [2] were 0.012 µM and 1.8 µM, respectively.
In the case of `CC1=C(C(=O)Nc2ccc3[nH]ncc3c2)C(c2ccc(F)c(C(=O)NCCc3ccncc3)c2)NC(=O)N1` (stereo unspecified), the IC50 in test [4] was 0.084 µM; at Rhodopsin kinase GRK1, more than 100 µM; in test [3] it was more than 100 µM.
As for `CC1=C(C(=O)Nc2ccc3[nH]ncc3c2)C(c2ccc(F)c(CC(=O)NCc3c(C)cccc3C)c2)NC(=O)N1` (stereo unspecified), the half-inhibitory concentration (IC50) (against Rhodopsin kinase GRK1; in test [3]) was more than 100 µM throughout.
As to `CC1=C(C(=O)Nc2ccc3[nH]ncc3c2)C(c2ccc(F)c(C(=O)NCc3ccccc3)c2)NC(=O)N1` (stereo unspecified), the figures for the IC50 (against Rhodopsin kinase GRK1; in test [2]; in test [3]) were 71 µM, 4.7 µM and more than 100 µM, respectively.
For `CC1=C(C(=O)Nc2ccc3c(c2)OCO3)C(c2ccc(F)c(C(=O)NCc3ccccn3)c2)NC(=O)N1` (stereo unspecified), the concentration for half-maximal inhibition (IC50) (against Rhodopsin kinase GRK1; in test [2]; in test [3]) was more than 100 µM each time.
As for `CC1=C(C(=O)Nc2ccc3[nH]ncc3c2)C(c2ccc(F)c(C(=O)NCCc3ccccn3)c2)NC(=O)N1` (stereo unspecified), the half-maximal inhibitory concentration (IC50) on Rhodopsin kinase GRK1 was more than 100 µM; in test [2] it was 6.2 µM; in test [3] it was more than 100 µM.
With `CC1=C(C(=O)Nc2ccc3[nH]ncc3c2)C(c2ccc(F)c(C(=O)NCc3c(Cl)cccc3Cl)c2)NC(=O)N1` (stereo unspecified), the IC50 (against Rhodopsin kinase GRK1; in test [2]; in test [3]) was more than 100 µM each time.
Regarding `CC1=C(C(=O)Nc2ccc3[nH]ncc3c2)C(c2ccc(F)c(C(=O)NCc3ncccc3C)c2)NC(=O)N1` (stereo unspecified), the 50% inhibitory concentration (IC50) (on Rhodopsin kinase GRK1; in test [3]) was more than 100 µM throughout.

As a reminder, the inhibition is the share of the control response that was lost under treatment. By IC50 is commonly meant the concentration at which inhibition is half-maximal. The low end stands for greater potency, the high end for weaker potency.
